Only some compounds are listed: those with a hit (about 2.1% of all), similar ones and a draw of the others.
APJ antagonist – antagonists of human APJ apelin receptor. P35414. CHO-K1 APJ beta-arrestin complementation, luminescence. actives 0.32% (n = 330,000). inhibition, % at 20 µM;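 active = inhibition above about 40% at 20 µM, limit read from the data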;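 note: cells challenged with 10 nM apelin-13 agonist together with compound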
CCR6 antag – CCR6 (human) receptor antagonism | P51684 | CHO-K1 CCR6 PathHunter beta-arrestin, luminescence, CCL20-stimulated | inhibition, % at 20 µM | actives 0.49% (n = 340,000) | AID 493098;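 active = compounds whose inhibition of the agonist-driven luminescence signal at 20 µM reaches about 50%, limit read from the data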;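 note: cells stimulated with CCL20 at 14 nM final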
m5-HT2A agonist – activates the mouse 5-HT2A serotonin receptor; CHO-K1 mHTR2A beta-arrestin complementation, luminescence; percent of 30 µM serotonin response; activation, % at 7.6 µM; actives 0.66% (n = 360,000); P35363;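 active = activation above a run cutoff, the mean activation of all tested compounds plus 3 SD, cut at about 14% in these data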
APJ agonist – APJ receptor agonism; P35414; CHO-K1 APJ PathHunter beta-arrestin, luminescence; 0% DMSO wells, 100% apelin; activation, % at 20 µM; actives 0.11% (n = 330,000); AID 2520;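 active = activation more than six SD over the plate average, tested at 20 µM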
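assay system = CHO-K1 APJ beta-arrestin complementation cell line | input = cell density 1000 per well | dosing = compound 20 µM once, DMSO 1% | timing = compound 90 min 25 °C, reagent 1 h | measured by = luminescence from split beta-galactosidase complementation, Galacton Star/Emerald II substrate | read-out basis = APJ agonist activity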
EBI2 block – antagonists of human EBI2 receptor. EBI2 beta-arrestin recruitment, luminescence, 7a,25-OHC stimulated. inhibition, % at 5 µM. actives 0.81% (n = 360,000); in the data active = inhibition above about 38%;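 note: enzyme fragment complementation signal reports receptor beta-arrestin coupling in cells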
Target sequence (P32249 whole entry, looked up, the tested form may be a part): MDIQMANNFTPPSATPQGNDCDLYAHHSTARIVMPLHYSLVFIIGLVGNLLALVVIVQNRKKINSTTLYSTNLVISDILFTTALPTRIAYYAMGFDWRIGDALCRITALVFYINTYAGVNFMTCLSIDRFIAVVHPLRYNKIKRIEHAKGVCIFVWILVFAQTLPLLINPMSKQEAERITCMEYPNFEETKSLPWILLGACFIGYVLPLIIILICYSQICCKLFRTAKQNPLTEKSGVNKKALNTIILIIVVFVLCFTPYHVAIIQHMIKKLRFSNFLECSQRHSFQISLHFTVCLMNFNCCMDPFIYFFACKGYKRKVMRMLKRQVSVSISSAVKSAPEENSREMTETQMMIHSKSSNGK
CXCR6 inh – inhibitors of human CXCR6 receptor. O00574. CHO-K1 PathHunter CXCR6 beta-arrestin, luminescence. inhibition, % at 20 µM. actives 0.36% (n = 360,000). AID 602244; in the data active = inhibition above about 34%, passing the limit was not always enough;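 note: antagonist mode with CXCL16 agonist at 10 nM final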
APJ antag confirm – confirmation of human APJ apelin receptor antagonists | shares compounds with APJ antagonist | APJ beta-arrestin recruitment, luminescence, antagonist mode | inhibition, % at 20 µM | actives 66% (n = 950) | AID 2766; in the data active = inhibition above about 50%
CXCR6 antag conf – confirmation of human CXCR6 receptor antagonists | shares compounds with CXCR6 inh | CHO-K1 CXCR6 PathHunter beta-arrestin, luminescence | inhibition, % at 20 µM | actives 65% (n = 700);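 active = mean inhibition over four retests above 40%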;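 note: receptor stimulated with 10 nM CXCL16 agonist; beta-galactosidase fragment complementation upon beta-arrestin recruitment to receptor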
Each line names hits and unclear results; the compound was inactive in the other large screens (follow-up assays come after a bar, where shown).

Oc1csc(Cc2nc(-c3ccc(Br)cc3)cs2)n1	none
COc1ccccc1C(=O)NNC(=S)NC(=O)c1cccs1	APJ antagonist 42, CXCR6 inh 53 (no result: CCR6 antag) | APJ antag confirm 68 | CXCR6 antag conf 58
CCS(=O)(=O)c1ncc(Cl)c(C(=O)Nc2ccc(S(=O)(=O)N3CCCC(C)C3)cc2)n1 (stereo not given)	APJ antagonist 78, CCR6 antag 94, EBI2 block 50, CXCR6 inh 87 | APJ antag confirm 104 | CXCR6 antag conf 78
CCOC(=O)c1ccc(NC(=O)c2ccccc2)cc1	none
CCOC(=O)c1c(-c2ccc(C)o2)csc1NC(=S)NC(=O)N(C)C	APJ antagonist 46, CXCR6 inh 44 (no result: CCR6 antag) | APJ antag confirm inactive | CXCR6 antag conf 62
Cc1cccc(CSc2cccc3cccnc23)c1	APJ antagonist 56, CCR6 antag 72, EBI2 block 45, CXCR6 inh 66 | APJ antag confirm 84 | CXCR6 antag conf 74
COc1ccccc1NS(=O)(=O)c1ccc(N2CCOCC2)c(NC(=O)c2ccco2)c1	none
O=[N+]([O-])c1ccccc1/C=N/N1CCN(Cc2ccccc2)CC1	none
CCc1cc2c(=O)[nH]c(-c3ccccn3)nc2s1	APJ antagonist 78, CCR6 antag 87, EBI2 block 50, CXCR6 inh 49 | APJ antag confirm 70 | CXCR6 antag conf 69
Cc1cccc(OCC(=O)Nc2ccccc2N2CCN(C)CC2)c1	none
C=CCn1c(CCC(=O)Nc2ccc(C)c(Cl)c2)nnc1SCC(=O)Nc1ccccc1C	none
O=C(c1ccc(Cl)c(Cl)c1)N1CCC(O)(CN2CCOCC2)CC1	none
FC(F)(F)c1cnc(NNC(=S)Nc2cccnc2)c(Cl)c1	APJ antagonist 63, CCR6 antag 87, CXCR6 inh 71 | APJ antag confirm 65 | CXCR6 antag conf 67
CCC1CCCCN1S(=O)(=O)c1ccc(NC(=O)c2nc(S(C)(=O)=O)ncc2Cl)cc1 (stereo not given)	APJ antagonist 60, CCR6 antag 98, CXCR6 inh 88 | APJ antag confirm 92 | CXCR6 antag conf 82
CCn1c(=O)c([N+](=O)[O-])c(Cl)c2ccccc21	APJ antagonist 94, CCR6 antag 100, CXCR6 inh 102 | APJ antag confirm 102 | CXCR6 antag conf 96
COc1ccc(CNC(=O)CCN2C(=O)c3ccccc3S2(=O)=O)cc1	none
NC(=O)c1ccccc1NCC(=O)c1ccc(Cl)cc1	APJ antagonist 101, CCR6 antag 105, CXCR6 inh 80 | APJ antag confirm 136 | CXCR6 antag conf 46
Cn1c(=O)n(C)c2cc([N+](=O)[O-])c(N3CCN(C(=O)c4cccc(Cl)c4)CC3)cc21	APJ antagonist 53, CCR6 antag 65, CXCR6 inh 52 | APJ antag confirm 84 | CXCR6 antag conf 46
CCNC(=O)C(C)NC(=O)C1=NN(c2ccccc2)C(=O)CC1 (stereo not given)	none
COc1ccc(-c2[nH]ncc2/C=C(\C#N)C(=O)NC2CC2)cc1	none
O=C1c2cccc3c([N+](=O)[O-])ccc(c23)C(=O)N1c1ccc(Cl)cn1	APJ antagonist 49, CCR6 antag 76, EBI2 block 44, CXCR6 inh 54 | APJ antag confirm 83 | CXCR6 antag conf 42
O=C1N/C(=N/O)S/C1=C/c1cccc([N+](=O)[O-])c1	none
Oc1cccc2ccc(/C=C/c3c(F)cccc3Cl)nc12	APJ antagonist 44, CCR6 antag 56, CXCR6 inh 47 | APJ antag confirm inactive | CXCR6 antag conf 58
Cc1ccc(CS(=O)(=O)c2ncc(Cl)c(C(=O)Nc3ccc(OC(F)F)cc3)n2)cc1	APJ antagonist 42, CCR6 antag 71, CXCR6 inh 76 | APJ antag confirm 52 | CXCR6 antag conf 67
CN(CCO)c1cc(Sc2nc3ccccc3s2)c2nonc2c1[N+](=O)[O-]	APJ antagonist 97, CCR6 antag 113, CXCR6 inh 99 | APJ antag confirm 107 | CXCR6 antag conf 109
CN(C)[C@H]1N(C(=O)c2ccc(Br)cc2)N=C2c3ccccc3S(=O)(=O)N21	none
COc1ccc(/C=C/C(=O)NCC(=O)N/N=C/c2cccnc2)cc1	none
Fc1ccc(NC(=S)Nc2nccs2)cc1	APJ antagonist 46, CXCR6 inh 53 | APJ antag confirm 62 | CXCR6 antag conf 78
Cc1ccc(/C=N/NC(=S)N2CCOCC2)cc1	APJ antagonist 51, CCR6 antag 76, CXCR6 inh 50 | APJ antag confirm 65 | CXCR6 antag conf 74
COc1cc(C2C(C#N)=C(N)Oc3n[nH]c(-c4cccs4)c32)cc(OC)c1O (stereo not given)	APJ antagonist 47, CCR6 antag 59, CXCR6 inh 49 | APJ antag confirm inactive | CXCR6 antag conf 51
COc1cccc(-c2nc(-c3ccc(NC(=O)Cc4ccccc4OC)cc3)no2)c1	none (no result: APJ antagonist, APJ agonist)
C=CC[n+]1c(-c2ccc(Cl)cc2Cl)csc1Nc1c(C)n(C)n(-c2ccccc2)c1=O	APJ antagonist 54, CCR6 antag 82, CXCR6 inh 64 | APJ antag confirm 87 | CXCR6 antag conf 66
O=C(NCC1COCCO1)C1CCN(S(=O)(=O)c2ccccc2)CC1 (stereo not given)	none
O=C(Nc1nnc(SCc2ccc(F)cc2)s1)c1ccccn1	APJ antagonist 78, CCR6 antag 70, EBI2 block 67, CXCR6 inh 44 | APJ antag confirm inactive | CXCR6 antag conf 50
Cc1ccc(/C=C/C(=O)NC(C)c2ccccc2)cc1 (stereo not given)	none
O=[N+]([O-])c1nn(-c2ccc(Cl)cc2)n(O)c1=NCc1ccncc1	none
Cc1ccccc1NC(=S)NNc1ncc(C(F)(F)F)cc1Cl	APJ antagonist 45, CCR6 antag 70, CXCR6 inh 45 | APJ antag confirm 70 | CXCR6 antag conf 53

From PubChem
